The nature of data set [1]: Cytotoxicity against human LCC-6 cells after 72 hrs. The data set is classed as functional, cell-based. The note with it: LCC-6, 72 h. In a few lines: (§1)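 Cells seeded at 1 × 10⁴ per well in supplemented DMEM and given graded doses of dimer for 72 h at 37 °C, 5% CO₂. Survival measured and IC50 derived. N = 1–3 independent experiments, mean ± SEM.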
In the next data set the test system is MDR. Kind of data set: Cytotoxicity against human MDA435/LCC6MDR cells expressing MDR after 72 hrs. In kind it is functional, cell-based. In a few lines:
as §1

Data set [2] is filed under the species Homo sapiens. Put plainly: Inhibition of P-gp-mediated paclitaxel resistance in human LCC6MDR cells assessed as fold decrease in paclitaxel IC50 for cytotoxic activity at 0.5 uM after 5 days by MTS assay relative to parental cells. In kind it is cell-based. For orientation: Formazan colour is commonly taken as a measure of viable cells.
The species named for data set [3] is Homo sapiens. Kind of data set: Inhibition of P-gp-mediated paclitaxel resistance in human LCC6MDR cells assessed as fold decrease in paclitaxel IC50 for cytotoxic activity at 1 uM after 5 days by MTS assay relative to parental cells. The data set is classed as cell-based.
The next data set has as its system L929. Put plainly: Cytotoxicity against mouse L929 cells after 72 hrs. In kind it is cell-based. The conditions noted are these: L929, 72 h. In a few lines:
as §1

The nature of data set [4]: Therapeutic index, ratio of IC50 for L929 cells to EC50 for reversing paclitaxel resistance in human MDA435/LCC6MDR cells. The data set is classed as cell-based. The note with it: L929 cells (IC50) and MDA435/LCC6MDR cells (EC50).
A short description of data set [5]: Reversal of P-gp-mediated paclitaxel-resistance in human LCC6MDR cells after 5 days by MTS assay. In kind it is cell-based. The note with it: 120 h.

Consider `CN(C)c1cccc2c(S(=O)(=O)N(CCOCCOc3ccc(-c4cc(=O)c5ccccc5o4)cc3)CCOCCOc3ccc(-c4cc(=O)c5ccccc5o4)cc3)cccc12`, for which the IC50 (in data set [1]; in the data set on MDR) was above 100 µM each time. The Ratio in the data set filed under Homo sapiens [2] was 1.4; in the data set filed under Homo sapiens [3] it was 1.3.
Take `COc1cc(-c2cc(=O)c3ccccc3o2)ccc1OCCOCCNCCOCCOc1ccc(-c2cc(=O)c3ccccc3o2)cc1OC`: the IC50 (as a rule, the concentration that gives 50% inhibition) was found to be 12.8 µM in data set [1] and 23.8 µM in the data set with MDR. Also, the figures for the Ratio in the data set listed under Homo sapiens [2] and in the data set filed under Homo sapiens [3] were 0.8 and 1.1, respectively.
On to `O=c1c(OCc2ccccc2)c(-c2ccc(OCCOCCNCCOCCOc3ccc(-c4oc5ccccc5c(=O)c4OCc4ccccc4)cc3)cc2)oc2ccccc12`, for which the values for the IC50 (in the data set with L929; in data set [1]; with MDR) were 4.2 µM, 4.3 µM and 4.4 µM, respectively. Besides, the Ratio in the data set filed under Homo sapiens [2] was 54.7; in the data set filed under Homo sapiens [3], 128.
In the case of `O=C(c1ccccc1)N(CCOCCOc1ccc(-c2cc(=O)c3ccccc3o2)cc1)CCOCCOc1ccc(-c2cc(=O)c3ccccc3o2)cc1`, the IC50 is 95 µM in the data set on L929, above 100 µM in data set [1] and above 100 µM in the data set with MDR. Further, the Ratio in the data set listed under Homo sapiens [2] turned out to be 7.5; in the data set listed under Homo sapiens [3], 42.5.
For the compound `CCOC(=O)CCN(CCOCCOc1ccc(-c2cc(=O)c3ccccc3o2)cc1)CCOCCOc1ccc(-c2cc(=O)c3ccccc3o2)cc1`, the IC50 in the data set with L929 is 18.1 µM; in data set [1], 13.5 µM; in the data set on MDR, 17.7 µM. The results for the Ratio in the data set listed under Homo sapiens [2] and in the data set listed under Homo sapiens [3] were 5.3 and 43.7, respectively.
`CCN(CCOCCOc1ccc(-c2cc(=O)c3ccccc3o2)cc1)CCOCCOc1ccc(-c2cc(=O)c3ccccc3o2)cc1`: the selectivity ratio in data set [4] stood at 34.5. Also, the IC50 with L929 was 6.9 µM; in data set [1], 10.3 µM; in the data set with MDR, 17.3 µM. The Ratio in the data set filed under Homo sapiens [2] came out at 26.9; in the data set listed under Homo sapiens [3], 95.7. Further, the concentration giving a half-maximal response (EC50) (as a rule, the concentration at which the effect is half-maximal) in data set [5] is 0.2 µM.
With `C[C@H](N)C(=O)N(CCOCCOc1ccc(-c2cc(=O)c3ccccc3o2)cc1)CCOCCOc1ccc(-c2cc(=O)c3ccccc3o2)cc1`, the concentration for half-maximal inhibition (IC50) in data set [1] was 4.4 µM; with MDR, 4.6 µM. Also, the Ratio was determined as 1 in the data set filed under Homo sapiens [2] and 0.9 in the data set listed under Homo sapiens [3].
As to `O=c1cc(-c2ccc(OCCOCCN(CCOCCOc3ccc(-c4cc(=O)c5ccccc5o4)cc3)Cc3ccncc3)cc2)oc2ccccc12`, the IC50 in the data set with L929 is 26.4 µM; in data set [1] it was above 100 µM; in the data set with MDR, above 100 µM. The Ratio in the data set listed under Homo sapiens [2] was 6.9; in the data set filed under Homo sapiens [3] it was 27.8.
Turning to `COc1cc(-c2cc(=O)c3ccccc3o2)ccc1OCCOCCN(CCOCCOc1ccc(-c2cc(=O)c3ccccc3o2)cc1OC)C(=O)OC(C)(C)C`, the IC50 in the data set on L929 is 33.3 µM; in data set [1] it was 8.3 µM; in the data set with MDR, 6.9 µM. Also, the Ratio turned out to be 8.7 in the data set filed under Homo sapiens [2] and 16.8 in the data set listed under Homo sapiens [3].
In the case of `Cc1ccc(S(=O)(=O)N(CCOCCOc2ccc(-c3cc(=O)c4ccccc4o3)cc2)CCOCCOc2ccc(-c3cc(=O)c4ccccc4o3)cc2)cc1`, the IC50 (in the data set with L929; in data set [1]; with MDR) was above 100 µM throughout. Also, the Ratio came to 5.8 in the data set filed under Homo sapiens [2] and 21.6 in the data set filed under Homo sapiens [3].
On to `O=c1cc(-c2ccc(OCCOCCN(CCO)CCOCCOc3ccc(-c4cc(=O)c5ccccc5o4)cc3)cc2)oc2ccccc12`, for which the IC50 in the data set with L929 is 6.9 µM; in data set [1], 10.7 µM; in the data set with MDR, 14.8 µM. The Ratio turned out to be 5 in the data set filed under Homo sapiens [2] and 32.6 in the data set filed under Homo sapiens [3].
Turning to `COC(=O)c1ccc(CN(CCOCCOc2ccc(-c3cc(=O)c4ccccc4o3)cc2)CCOCCOc2ccc(-c3cc(=O)c4ccccc4o3)cc2)cc1`, the IC50 in the data set with L929 came to 11.4 µM; in data set [1], 33.3 µM; with MDR, 64.8 µM. The figures for the Ratio in the data set listed under Homo sapiens [2] and in the data set listed under Homo sapiens [3] were 2.1 and 18.9, respectively.
The corresponding values for `Cc1ccc2oc(-c3ccc(OCCOCCN(CCOCCOc4ccc(-c5cc(=O)c6cc(C)ccc6o5)cc4)C(=O)OC(C)(C)C)cc3)cc(=O)c2c1` are above 100 µM, above 100 µM, above 100 µM, 9.6 and 139.
As for `O=c1cc(-c2ccc(OCCOCCNCCOCCOc3ccc(-c4cc(=O)c5cc(F)ccc5o4)cc3)cc2)oc2ccc(F)cc12`, the concentration for half-maximal inhibition (IC50) in the data set on L929 is 5.7 µM; in data set [1] it was 5.3 µM; with MDR, 3.3 µM. For the same compound, the Ratio in the data set listed under Homo sapiens [2] stood at 72.9; in the data set filed under Homo sapiens [3] it was 109.
On to `CS(=O)(=O)N(CCOCCOc1ccc(-c2cc(=O)c3ccccc3o2)cc1)CCOCCOc1ccc(-c2cc(=O)c3ccccc3o2)cc1`, for which the IC50 with L929 is 13.4 µM; in data set [1], 27.5 µM; in the data set with MDR it was 42.6 µM. Also, the results for the Ratio in the data set listed under Homo sapiens [2] and in the data set filed under Homo sapiens [3] were 12.8 and 20.1, respectively.
Take `COc1cccc2oc(-c3ccc(OCCOCCNCCOCCOc4ccc(-c5cc(=O)c6c(OC)cccc6o5)cc4)cc3)cc(=O)c12`: the figures for the IC50 (in data set [1]; in the data set with MDR) were 8.8 µM and 10.2 µM, respectively. The Ratio in the data set listed under Homo sapiens [2] and in the data set filed under Homo sapiens [3] was 1.2 each time.
`CC(C)(C)CC(=O)N(CCOCCOc1ccc(-c2cc(=O)c3ccccc3o2)cc1)CCOCCOc1ccc(-c2cc(=O)c3ccccc3o2)cc1`: the IC50 (in the data set on L929; in data set [1]; in the data set with MDR) was above 100 µM throughout. For the same compound, the figures for the Ratio in the data set filed under Homo sapiens [2] and in the data set listed under Homo sapiens [3] were 18.9 and 72.9, respectively.
Consider `O=c1cc(-c2ccc(OCCOCCNCCOCCOc3ccc(-c4cc(=O)c5ccccc5o4)cc3)cc2)oc2ccccc12`, for which, in data set [4], the selectivity ratio was 19.3. Moreover, the IC50 in the data set on L929 amounted to 5.9 µM; in data set [1], 3.3 µM; with MDR it was 2.4 µM. Also, the Ratio was determined as 72.9 in the data set filed under Homo sapiens [2] and 139 in the data set filed under Homo sapiens [3]. For the same compound, the EC50 in data set [5] was determined as 0.305 µM.
In the case of `COc1cccc2oc(-c3ccc(OCCOCCN(CCOCCOc4ccc(-c5cc(=O)c6c(OC)cccc6o5)cc4)C(=O)OC(C)(C)C)cc3)cc(=O)c12`, the IC50 in the data set on L929 is 5.5 µM; in data set [1], 4.6 µM; with MDR it was 5.4 µM. The results for the Ratio in the data set filed under Homo sapiens [2] and in the data set listed under Homo sapiens [3] were 14.9 and 109, respectively.
On to `O=c1cc(-c2ccc(OCCOCCOCCOCCOc3ccc(-c4cc(=O)c5ccccc5o4)cc3)cc2)oc2ccccc12`, for which the Ratio in the data set listed under Homo sapiens [2] was determined as 6.2; in the data set filed under Homo sapiens [3], 17.2.
Take `CC(=O)O[C@H]1C(=O)[C@@]2(C)[C@H]([C@H](OC(=O)c3ccccc3)[C@]3(O)C[C@H](OC(=O)[C@H](O)[C@@H](NC(=O)c4ccccc4)c4ccccc4)C(C)=C1C3(C)C)[C@]1(OC(C)=O)CO[C@@H]1C[C@@H]2O`: the Ratio in the data set listed under Homo sapiens [3] stood at 1.
Regarding `CC(C)(C)OC(=O)N(CCOCCOc1ccc(-c2oc3ccccc3c(=O)c2OCc2ccccc2)cc1)CCOCCOc1ccc(-c2oc3ccccc3c(=O)c2OCc2ccccc2)cc1`, the IC50 (in data set [1]; in the data set on MDR) was above 100 µM each time. The results for the Ratio in the data set listed under Homo sapiens [2] and in the data set listed under Homo sapiens [3] were 1.1 and 1.2, respectively.
Consider `O=c1cc(-c2ccc(OCCOCCN(CCOCCOc3ccc(-c4cc(=O)c5ccccc5o4)cc3)Cc3ccccn3)cc2)oc2ccccc12`, for which the figures for the IC50 (with L929; in data set [1]; in the data set with MDR) were 10 µM, 10 µM and 29.7 µM, respectively. Further, the figures for the Ratio in the data set filed under Homo sapiens [2] and in the data set listed under Homo sapiens [3] were 15.8 and 95.7, respectively.
For the compound `O=C1c2ccccc2C(=O)N1CCN(CCOCCOc1ccc(-c2cc(=O)c3ccccc3o2)cc1)CCOCCOc1ccc(-c2cc(=O)c3ccccc3o2)cc1`, the IC50 in the data set with L929 is 17 µM; in data set [1], 8.6 µM; in the data set with MDR, 4.9 µM. Moreover, the Ratio stood at 9.6 in the data set listed under Homo sapiens [2] and 118 in the data set listed under Homo sapiens [3].
The like results for `O=c1cc(-c2ccc(OCCOCCN(CCOCCOc3ccc(-c4cc(=O)c5ccccc5o4)cc3)Cc3ccc(F)c(F)c3)cc2)oc2ccccc12` were, in that order, 42.2 µM, 32.5 µM, 33.6 µM, 49.3 and 109.
As for `CC(C)(C)OC(=O)N(CCOCCOc1ccc(-c2cc(=O)c3cc(F)ccc3o2)cc1)CCOCCOc1ccc(-c2cc(=O)c3cc(F)ccc3o2)cc1`, the IC50 (in the data set on L929; in data set [1]; with MDR) was above 100 µM each time. Besides, the values for the Ratio in the data set listed under Homo sapiens [2] and in the data set filed under Homo sapiens [3] were 11.3 and 31.9, respectively.
For `Cc1ccc2oc(-c3ccc(OCCOCCNCCOCCOc4ccc(-c5cc(=O)c6cc(C)ccc6o5)cc4)cc3)cc(=O)c2c1`, the IC50 in the data set with L929 came out at 6 µM; in data set [1], 7.5 µM; in the data set with MDR, 7 µM. The values for the Ratio in the data set filed under Homo sapiens [2] and in the data set listed under Homo sapiens [3] were 13.9 and 139, respectively.
For the compound `O=C(O)CCC(=O)N(CCOCCOc1ccc(-c2cc(=O)c3ccccc3o2)cc1)CCOCCOc1ccc(-c2cc(=O)c3ccccc3o2)cc1`, the results for the IC50 (in data set [1]; in the data set with MDR) were 78.4 µM and above 100 µM, respectively. Besides, the Ratio in the data set filed under Homo sapiens [2] amounted to 1.1; in the data set listed under Homo sapiens [3], 0.9.
Consider `O=c1cc(-c2ccc(OCCOCCN(CCOCCOc3ccc(-c4cc(=O)c5ccccc5o4)cc3)Cc3cc(F)c(F)c(F)c3)cc2)oc2ccccc12`, for which the half-inhibitory concentration (IC50) in the data set on L929 was above 100 µM; in data set [1], above 75 µM; in the data set with MDR, above 100 µM. Moreover, the Ratio in the data set listed under Homo sapiens [2] came to 3.3; in the data set listed under Homo sapiens [3], 80.6.
With `C/C=C/C[C@@H](C)C(=O)[C@H]1C(=O)N[C@@H](C(C)C)C(=O)N(C)CC(=O)N(C)[C@@H](CC(C)C)C(=O)N[C@@H](C(C)C)C(=O)N(C)[C@@H](CC(C)C)C(=O)N[C@@H](C)C(=O)N[C@H](C)C(=O)N(C)[C@@H](CC(C)C)C(=O)N(C)[C@@H](CC(C)C)C(=O)N(C)[C@@H](C(C)C)C(=O)N1C` [VALSPODAR], the IC50 was above 100 µM in the data set on L929, 25.3 µM in data set [1] and 14.6 µM in the data set with MDR. Besides, in the data set filed under Homo sapiens [3], the Ratio was found to be 85.1.

The values above are taken from ChEMBL document CHEMBL2203168, “Amine linked flavonoid dimers as modulators for P-glycoprotein-based multidrug resistance: structure-activity relationship and mechanism of modulation” (J Med Chem, 2012).
